Compound activity deposited in PubChem BioAssay by several laboratories.
This is a sample that favours compounds with a hit; in the whole collection about 4.1% have one here.
STAT1 activator = STAT1 signaling activators, primary screen, cell-based, HTS, luciferase reporter. activation (% of control), % at 5.5 µM. AID 932, 2007. 2.6% of 200,000 active. NIH 3T3 STAT1-luciferase reporter, IFN-gamma, luminescence; 100% = IFN-gamma alone, no compound;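 active = activation above the screen-wide mean activation plus 3 SD, cut at about 130% in these data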;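 note: raw ratio to IFN-gamma control signal so 100% means no change and 0% no light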
FLuc inhib CS = firefly luciferase enzyme inhibitors, primary screen, artefact control for luciferase-based inhibitor screens, biochemical, luminescence, ATPLite; 10 min; Luciferin 4-monooxygenase (Photinus pyralis), P08659; AID 1006, 2008; inhibition, % at 10 µM; 1.5% of 200,000 active;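 active = inhibition above about 50% when tested at 10 µM, limit read from the data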
Target sequence (P08659 whole entry, looked up): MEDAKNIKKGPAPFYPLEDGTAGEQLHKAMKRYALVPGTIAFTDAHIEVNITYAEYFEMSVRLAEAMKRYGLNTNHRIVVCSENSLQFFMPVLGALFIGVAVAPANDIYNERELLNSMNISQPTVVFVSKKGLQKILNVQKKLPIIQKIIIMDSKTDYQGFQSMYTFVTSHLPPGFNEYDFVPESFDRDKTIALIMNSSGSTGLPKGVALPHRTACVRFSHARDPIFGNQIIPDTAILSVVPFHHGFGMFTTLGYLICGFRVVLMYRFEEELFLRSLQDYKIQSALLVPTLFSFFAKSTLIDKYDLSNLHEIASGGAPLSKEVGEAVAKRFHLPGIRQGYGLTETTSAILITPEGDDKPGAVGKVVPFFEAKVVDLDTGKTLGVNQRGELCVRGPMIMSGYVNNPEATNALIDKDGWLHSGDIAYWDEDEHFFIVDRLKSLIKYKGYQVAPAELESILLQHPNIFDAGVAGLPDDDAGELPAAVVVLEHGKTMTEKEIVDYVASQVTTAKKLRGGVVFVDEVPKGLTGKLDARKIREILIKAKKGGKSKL
FLuc act counter = FLuc activators, initial screening, artefact control for FLuc-dependent activation tests, biochemical, ATPlite luminescence. Luciferin 4-monooxygenase (Photinus pyralis), P08659. AID 1027, 2008. 200,000 tested, under 10 active. activation factor at 10 µM. ATPlite luciferase biochemical, 10 min; 0 = ATP-free wells, 1 = DMSO control;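 active = luciferase activation factor, scaled between plate controls, of at least 2 with compound at 10 µM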
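Material: luciferase plus luciferin reagent, cell-free. Medium: PBS buffer for ATP. Also added: ATP substrate, dispensed from a 10.24 µM working solution in PBS. Doses: test compounds dosed from 2 mM stocks in 100% DMSO. Incubation: 10 min post-reagent at room temperature. Technique: light output (luminescence). Read-out basis: luminescence gain marking luciferase activators.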
NF-kB expr up = activators of NF-kB expression in neurons, primary screen, cell-based, HTS; 1.6% of 190,000 active; fold change at 12.5 µM; human neuronal cells, NF-kB reporter expression; stronger effect = higher value; in the data active = fold change above about 3.3
APP 5'UTR act = activators of APP 5'UTR luciferase reporter, primary screen, SH-SY5Y cells. SH-SY5Y APP 5'UTR luciferase reporter, luminescence; zero percent = DMSO vehicle wells. activation, % at 2 µM. 1% of 190,000 active. AID 1276, 2008;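 active = activation above a set limit, based on mean plus 3 SD of controls, cut at about 140% in these data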
Numbers without * were called inactive.

How did O=C(Nc1cccc(O)c1)c1ccc(C(F)(F)F)cc1 do in these assays?
STAT1 activator: 104; FLuc inhib CS: 57*; FLuc act counter: 0.4; NF-kB expr up: 3.7*; APP 5'UTR act: 91

How did CCOc1cc(C(=O)NC2=NCCS2)cc(OCC)c1OCC do in these assays?
STAT1 activator: 94; FLuc inhib CS: -5; FLuc act counter: 1.1; NF-kB expr up: 1.2; APP 5'UTR act: 11

How did Cc1noc(C)c1C(=O)N1CCN(Cc2ccccc2)CC1 do in these assays?
STAT1 activator: 104; FLuc inhib CS: -4; FLuc act counter: 1; NF-kB expr up: 0.99; APP 5'UTR act: -10

What do the screens show for `Cc1nn2cc(-c3ccc(-c4ccccc4)cc3)nc2s1`?
STAT1 activator: 113; FLuc inhib CS: 23; FLuc act counter: 0.8; NF-kB expr up: 4.4*; APP 5'UTR act: 117

What do the screens show for `CCOc1ccccc1N(CC(=O)NC1CCCCC1)S(C)(=O)=O`?
STAT1 activator: 98; FLuc inhib CS: 3; FLuc act counter: 1; NF-kB expr up: 1.2; APP 5'UTR act: 7

Results for O=C(NCc1ccccc1)c1nc2ccccc2s1 ?
STAT1 activator: 112; FLuc inhib CS: 2; FLuc act counter: 1; NF-kB expr up: 1.1; APP 5'UTR act: 39

Results for CCOc1ccc(-c2ccc(SCC(=O)NCC3CCCO3)nn2)cc1 (stereo not drawn) ?
STAT1 activator: 117; FLuc inhib CS: 72*; FLuc act counter: 0.3; NF-kB expr up: 2.1; APP 5'UTR act: 69

What do the screens show for `Cc1c(/C(O)=C2/C(=O)C(=O)N(CCN3CCOCC3)C2c2cccs2)cnn1-c1ccccc1` (stereo not drawn)?
STAT1 activator: 143*; FLuc inhib CS: 9; FLuc act counter: 0.9; NF-kB expr up: 1.7; APP 5'UTR act: 52

What do the screens show for `O=C(Cn1[nH]c(=O)c2ccccc2c1=O)NNC(=O)c1ccccc1`?
STAT1 activator: 104; FLuc inhib CS: -8; FLuc act counter: 1.1; NF-kB expr up: 1; APP 5'UTR act: 17

Results for Cc1ccc(C(=O)NCC(=O)OCC(=O)c2ccc3c(c2)NC(=O)CO3)cc1 ?
STAT1 activator: 109; FLuc inhib CS: -5; FLuc act counter: 1.1; NF-kB expr up: 2; APP 5'UTR act: 9

How did O=C(Cc1ccccc1[N+](=O)[O-])NCc1ccc(Cl)cc1 do in these assays?
STAT1 activator: 113; FLuc inhib CS: 9; FLuc act counter: 0.9; NF-kB expr up: 1.9; APP 5'UTR act: 36

Results for Cc1ccccc1OCC(=O)N/N=C/c1ccc2c(c1)OCCO2 ?
STAT1 activator: 107; FLuc inhib CS: 19; FLuc act counter: 0.8; NF-kB expr up: 1.3

Results for CCC(C)N1C(=O)S/C(=C/c2ccc(N3CCOCC3)cc2C)C1=O (stereo not drawn) ?
STAT1 activator: 132*; FLuc inhib CS: 1; FLuc act counter: 1; NF-kB expr up: 0.5; APP 5'UTR act: 61

How did O=c1c2c(nc3cc(-c4ccccc4)[nH]n13)CCS2 do in these assays?
STAT1 activator: 116; FLuc inhib CS: 60*; FLuc act counter: 0.4; NF-kB expr up: 7.7*; APP 5'UTR act: 113

What do the screens show for `O=C(CC1(O)C(=O)N(C/C=C/c2ccccc2)c2ccccc21)c1ccccn1` (stereo not drawn)?
STAT1 activator: 94; FLuc inhib CS: -3; FLuc act counter: 1; NF-kB expr up: 3.8*; APP 5'UTR act: -57

Results for COc1ccc(OC)c(NC(=O)c2cc3ccccc3o2)c1 ?
STAT1 activator: 108; FLuc inhib CS: 4; FLuc act counter: 1; NF-kB expr up: 1.1; APP 5'UTR act: 2

Results for O=C(O)C/C(=C\c1ccc(Cl)cc1)c1nc2ccccc2o1 ?
STAT1 activator: 112; FLuc inhib CS: -5; FLuc act counter: 1; NF-kB expr up: 0.82; APP 5'UTR act: 2

How did CCOc1ccc(NC(=O)c2ccc(NC(=O)COC(=O)Cc3ccc(OC)cc3)cc2)cc1 do in these assays?
STAT1 activator: 136*; FLuc inhib CS: -5; FLuc act counter: 1.1; NF-kB expr up: 1.7; APP 5'UTR act: 107

Results for O=C(CSc1nc2ccccc2o1)Nc1nc2ccc(Br)cc2s1 ?
STAT1 activator: 103; FLuc inhib CS: -5; FLuc act counter: 1.1; NF-kB expr up: 1; APP 5'UTR act: 4

How did Cc1ccc(NC(=S)c2ccccc2)cc1 do in these assays?
STAT1 activator: 139*; FLuc inhib CS: 35; FLuc act counter: 0.7; NF-kB expr up: 2.3; APP 5'UTR act: 62

Results for CCn1c(-c2ccccc2O)n[nH]c1=S ?
STAT1 activator: 95; FLuc inhib CS: 3; FLuc act counter: 1; NF-kB expr up: 1.3; APP 5'UTR act: 7

How did CC(C)(C)c1ccc(OCC(=O)N2CCCCCC2)c(Br)c1 do in these assays?
STAT1 activator: 134*; FLuc inhib CS: 0; FLuc act counter: 1; NF-kB expr up: 1; APP 5'UTR act: 19

What do the screens show for `O=C(O)C1CCCCC1C(=O)Nc1ccccc1Nc1ccccc1` (stereo not drawn)?
STAT1 activator: 105; FLuc inhib CS: -1; FLuc act counter: 1; NF-kB expr up: 1; APP 5'UTR act: -19

Results for C/C(=N\NC(N)=O)c1ccc(-n2ccnc2)cc1 ?
STAT1 activator: 97; FLuc inhib CS: -7; FLuc act counter: 1.1; NF-kB expr up: 1.3; APP 5'UTR act: -17

Results for O=C(Nc1nnc(SCC(=O)N2CCOCC2)s1)c1ccccc1 ?
STAT1 activator: 115; FLuc inhib CS: 92*; FLuc act counter: 0.1; NF-kB expr up: 1.6; APP 5'UTR act: 14

How did Cc1cc(/C=C2\NC(=S)N(C)C2=O)ccc1N1CCCC1 do in these assays?
STAT1 activator: 138*; FLuc inhib CS: 11; FLuc act counter: 0.9; NF-kB expr up: 3; APP 5'UTR act: 125

Results for CCOc1ccc(C2CC(c3ccc(CC)cc3)n3nc(N)nc3N2)cc1 (stereo not drawn) ?
STAT1 activator: 103; FLuc inhib CS: -3; FLuc act counter: 1; NF-kB expr up: 1.1; APP 5'UTR act: -4

Results for Nc1ccc2oc(-c3ccc4nc[nH]c4c3)nc2c1 ?
STAT1 activator: 132*; FLuc inhib CS: 83*; FLuc act counter: 0.2; NF-kB expr up: 1.3; APP 5'UTR act: 11

How did COc1ccc(NC2=C(NCCO)C(=O)c3ccccc3C2=O)cc1 do in these assays?
STAT1 activator: 101; FLuc inhib CS: 6; FLuc act counter: 0.9; NF-kB expr up: 4.3*; APP 5'UTR act: 32

What do the screens show for `O=C(O)/C=C\C(=O)Nc1ccccc1C(=O)NC1CCCCC1`?
STAT1 activator: 112; FLuc inhib CS: -5; FLuc act counter: 1; NF-kB expr up: 1.3; APP 5'UTR act: 2

What do the screens show for `COc1cccc(/C=C2\SC(=S)N(c3cccnc3)C2=O)c1OC`?
STAT1 activator: 102; FLuc inhib CS: 67*; FLuc act counter: 0.3; NF-kB expr up: 1.4; APP 5'UTR act: 17
